In PMC8682764 (Nucleic Acids Research, 2021):
Where a SMILES comes first, the peptide text is derived from it. Bridges are numbered along the chain shown (N, C = ends). [ ]: non-standard residue; d: D form. The star is where a group is joined. d(αMeK) = C[C@@](N)(CCCCN)C(=O)O; dPhg = N[C@@H](C(=O)O)c1ccccc1; Isobutyryl = CC(C)C(=O)*; Abu = CC[C@H](N)C(=O)O

B1: LANA 779–1049: GFP-LANA fragment 779–1049 (protein)
chain: QEQELEEQEQELEEQEQELEEQEQELEEQEQELEEQEQELEEQEQELEEQEQELEEQEQELEEQEVEEQEQEVEEQEQEQEEQELEEVEEQEQEQEEQEEQELEEVEEQEEQELEEVEEQEEQELEEVEEQEQQELEEVEEQEQQGVEQQEQETVEEPIILHGSSSEDEMEVDYPVVSTHEQIASSPPGDNTPDDDPQPGPSREYRYVLRTSPPHRPGVRMRRVPVTHPKKPHPRYQQPPVPYRQIDDCPAKARPQHIFYRRFLGKDGRRD
modifications: left off: GFP, end not stated, kept

Key:
[1] = system: WDR5 WIN binding pocket / MLL1-WDR5 interaction; conditions: cited from earlier work
[2] = system: WDR5 / MBP-LANAΔ33–888 interaction; experiment: Co-precipitation of WDR5 with MBP-LANAΔ33–888; format: binding; conditions: co-precipitation with MBP-LANAΔ33–888, Coomassie blue detection
[3] = system: WDR5 in LANA/MLL1 complex; experiment: Co-precipitation of ASH2L, RbBP5, WDR5 or MLL1-SET with MBP-LANAΔ33–888; format: binding; conditions: co-precipitation with MBP-LANAΔ33–888, immunoblot
MLL1 = experiment: Co-IP of GFP-LANA regions with MLL1; format: binding; conditions: co-IP after expression in 293T cells, anti-Flag
How it was run: (§1)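 Incubated overnight at 4°C with anti-Flag M2 (2 μg) agarose beads. Beads washed 3–6 times in lysis buffer and eluted in SDS buffer. Proteins resolved by SDS-PAGE and detected by western blot.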

WDR5 = experiment: Co-IP of GFP-LANA regions with Flag-WDR5; format: binding; conditions: co-IP after expression in 293T cells, anti-Flag
How it was run: as §1

Row | Molecule | MLL1-WDR5 interaction inhibition [1] | effect on WDR5-LANA interaction [2] | exclusion of WDR5 from LANA/MLL1 complex [3] | interaction with MLL1 (MLL1) | interaction with WDR5 (WDR5)
1 | CC[C@@H]1NC(=O)[C@H](CCCN=C(N)N)NC(=O)[C@](C)(NC(=O)C(C)C)CCCCNC(=O)[C@@H](c2ccccc2)NC1=O [MM-401] (Isobutyryl-[d(αMeK)]R[Abu][dPhg]; lactam 1-C) | occupies the WDR5 WIN binding pocket and thereby inhibits MLL1-WDR5 interaction | blocked the interaction of WDR5 with LANA | excluded nearly all WDR5 from the LANA/MLL1 complex | – | –
2 | B1 | – | – | – | did not | interacted with LANA 779–1049
